1 compound from ChEMBL document CHEMBL3804769, “Antibacterial Diamines Targeting Bacterial Membranes” (J Med Chem, 2016) can be followed below.

Data set [1] deals with Staphylococcus aureus. Briefly: Potentiation of kanamycin-induced antibacterial activity against Staphylococcus aureus RN4220 ATCC 35556 assessed as kanamycin MIC at 0.5 times MIC99 after 24 hrs by checkerboard assay (reference value: 16 ug/ml). Type of data set: functional. To be noted: RN4220 ATCC 35556, 24 h. In short, it runs like this: (§1)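 Checkerboard assay: compound serially diluted along one axis of a 96-well plate and antibiotic along the other, in LB. Each well inoculated with 2 × 10⁴ CFU and incubated 24 h at 37 °C. ΣFIC = FIC A + FIC B, where each FIC is the combination MIC99 divided by the MIC99 of that drug alone.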

The subject of data set [2] is Pseudomonas aeruginosa. Kind of data set: Antibacterial activity against Pseudomonas aeruginosa PAO1 ATCC 47085 in exponential-phase assessed as cytoplasmic membrane depolarization at 1 to 4 times MIC99 by fluorescent probe DiSC3-5 based fluorophotometric analysis. In kind it is functional, organism-based. In short, it runs like this:
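Log-phase cells (OD600 ~0.7) washed and resuspended to OD600 0.05 in 5 mM HEPES pH 7.2 with 5 mM glucose and 100 mM KCl. Loaded with 0.4 μM DiSC3-5 in the dark until fluorescence fell stably by about 90%. Compound added at 4× or 1× MIC99 and fluorescence recorded continuously at 25 °C (ex 622/em 670 nm). 2,4-Dinitrophenol as positive control. Three independent experiments.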

Data set [3] in a line: Cytotoxicity against human A549 cells after 48 hrs by MTS conversion assay. Type of data set: cell-based. Summed up:
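HEK293T/17 and A549 cells maintained in DMEM with 10% FBS at 37 °C, 5% CO2. Seeded at 10⁴ cells per well; after 24 h, washed with PBS and exposed to serially diluted compound for 48 h. Viability read by MTS conversion. CC50 obtained by nonlinear regression.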
A general note: Formazan colour is commonly taken as a measure of viable cells.

The subject of data set [4] is Staphylococcus aureus. Briefly: Antibacterial activity against Staphylococcus aureus RN4220 ATCC 35556 at 0.5 times MIC99 after 24 hrs by checkerboard assay in presence of norfloxacin. In kind it is functional. In short, it runs like this:
as §1

A short description of data set [5]: Selectivity index, ratio of CC50 for HEK293T/17 cells to MIC99 for Pseudomonas aeruginosa PAO1 ATCC 47085. Conditions: human, read-out: Selectivity Index. Type of data set: toxicity, cell-based. In short, it runs like this:
(§2)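 CC50: HEK293T/17 or A549 cells seeded at 10⁴ per well in DMEM with 10% FBS at 37 °C, 5% CO2. After 24 h, wells PBS-washed and serially diluted compound applied for 48 h, with viability read by MTS and CC50 taken by nonlinear regression. MIC99 by CLSI broth microdilution, overnight at 37 °C without shaking, from three independent tests. SI = CC50/MIC99.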

Data set [6] can be described thus: Selectivity index, ratio of CC50 for human A549 cells to MIC99 for Escherichia coli ANS1. In short, it runs like this: as §2
Data set [7] deals with Staphylococcus aureus. Kind of data set: Antibacterial activity against methicillin-resistant Staphylococcus aureus clinical isolate at MIC99 after 12 hrs by microbroth dilution method in presence of 10% fetal bovine serum. In kind it is functional, organism-based. In short, it runs like this: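 Broth microdilution MIC99 run with 10% fetal bovine serum in the medium, after 12 h preincubation of compound with the serum. Plates incubated overnight at 37 °C without shaking. MIC99 taken as the lowest concentration giving complete growth inhibition.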
On the technique in general: Dilution methods test growth across graded concentrations, often in twofold steps.

The test system of data set [8] is Staphylococcus aureus. Briefly: Antibacterial activity against Staphylococcus aureus RN4220 ATCC 35556 in early exponential-phase assessed as lysis of cells at 2 times MIC99 after 30 to 60 mins by transmission electron microscopy. Type of data set: functional, organism-based. In short, it runs like this:
(§3)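 Cells grown in LB to early exponential phase (OD600 ~0.4). Exposed to 2× MIC99 for 15–60 min, washed twice in phosphate buffer, fixed in 2.5% glutaraldehyde, then imaged by transmission electron microscopy.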

Data set [9] in a line: Hemolytic activity in human RBC after 1 hr. In kind it is ADME, cell-based, Erythrocyte. Conditions: red blood cells. Summed up: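 Human red blood cells, stored at 4 °C, added to serially diluted compound and incubated 1 h at 37 °C without shaking. Plates centrifuged and supernatant absorbance read at 540 nm. Triton X-100 as positive control. HC50 is the concentration lysing 50% of cells.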

Data set [10] has as its system Pseudomonas aeruginosa. Kind of data set: Bactericidal activity against Pseudomonas aeruginosa PAO1 ATCC 47085 assessed as reduction in bacterial burden at 4 times MIC99. Type of data set: functional.
The test system of data set [11] is Staphylococcus aureus. Briefly: Antibacterial activity against Staphylococcus aureus RN4220 ATCC 35556 at 0.5 times MIC99 after 24 hrs by checkerboard assay in presence of ampicillin. In kind it is functional. In short, it runs like this:
as §1

Data set [12] relates to Caenorhabditis elegans. Kind of data set: Toxicity in adult L4/juvenile L1 stages of Caenorhabditis elegans N2 assessed as effect on viable eggs production at 64 ug/ml incubated for 96 hrs measured every 12 hrs. Type of data set: organism-based. Conditions: in vivo. Summed up: (§4)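 C. elegans N2 maintained on NGM agar at 22 °C. Compound mixed into molten NGM agar at 64 μg/mL. L4 adults, L1 juveniles and synchronized eggs transferred onto test plates and kept 96 h at 22 °C. Checked every 12 h for death, development and egg production. Gentamicin and […] as controls.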

Data set [13] concerns Pseudomonas aeruginosa. Kind of data set: Antibacterial activity against Pseudomonas aeruginosa PAO1 ATCC 47085 at 0.5 times MIC99 after 24 hrs by checkerboard assay in presence of ampicillin. In kind it is functional. In short, it runs like this:
as §1

Data set [14] relates to Caenorhabditis elegans. Briefly: Toxicity in adult L4/juvenile L1 stages of Caenorhabditis elegans N2 assessed as effect on locomotion at 64 ug/ml incubated for 96 hrs measured every 12 hrs. In kind it is organism-based. Conditions: in vivo.
In data set [15] the test system is Caenorhabditis elegans. Briefly: Toxicity in adult L4/juvenile L1 stages of Caenorhabditis elegans N2 assessed as effect on egg development at 64 ug/ml incubated for 96 hrs measured every 12 hrs. Type of data set: organism-based. Conditions: in vivo. Summed up: as §4
The test system of data set [16] is Pseudomonas aeruginosa. Briefly: Antibacterial activity against Pseudomonas aeruginosa PAO1 ATCC 47085 in early exponential-phase assessed as membrane damage at 2 times MIC99 after 15 mins by transmission electron microscopy. Type of data set: functional, organism-based. In short, it runs like this:
as §3

The test system of data set [17] is Staphylococcus aureus. Briefly: Antibacterial activity against methicillin-resistant Staphylococcus aureus clinical isolate 10082B SPA type 1 after 24 hrs by microbroth dilution method. Type of data set: functional. Summed up: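 MRSA isolates from ICU surfaces, stored at −80 °C and grown in Mueller-Hinton broth. Overnight cultures diluted and added to serially diluted compound at ~10⁵ CFU/mL, broth microdilution. Plates incubated 24 h at 37 °C, growth read as absorbance at 620 nm. MIC99 taken as the lowest concentration giving complete growth inhibition.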

The test system of data set [18] is Pseudomonas aeruginosa. Kind of data set: Bactericidal activity against Pseudomonas aeruginosa PAO1 ATCC 47085 in stationary-phase assessed as reduction in bacterial burden at 4 times MIC99 after 4 hrs by time-kill assay. In kind it is functional, organism-based. Summed up:
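Overnight cultures washed and resuspended in PBS, then diluted 100-fold into LB (exponential-phase model) or into 1% PBS (stationary-phase model). Test agent added at 4× MIC99. Incubated at 37 °C with shaking at 200 rpm. CFU counted on LB agar at 0, 2, 4 and 6 h.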

A short description of data set [19]: Selectivity index, ratio of CC50 for human A549 cells to MIC99 for Staphylococcus aureus RN4220 ATCC 35556. In kind it is toxicity, cell-based. Conditions: read-out: Selectivity Index. In short, it runs like this:
as §2

Data set [20] deals with Pseudomonas aeruginosa. Kind of data set: Antibiofilm activity against Pseudomonas aeruginosa PAO1 ATCC 47085 assessed as dispersal of formed biofilm after 24 hrs by crystal violet staining-based spectrophotometry. In kind it is functional, organism-based. Summed up:
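Biofilms first grown 24 h on peg lids without compound, then washed. Pegs transferred into serially diluted compound in 10% LB-PBS and incubated a further 24 h at 37 °C. Remaining biofilm stained with crystal violet, eluted in ethanol and read at 600 nm. 300 μM EDTA as positive control for dispersal.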

Activity calls are given as the source filed them. No cut-off for these calls is given here.

By MIC99 is commonly meant the lowest concentration that inhibits either 99% of growth or 99% of the strains tested, depending on the study. One may read the CC50 as the concentration that lowers cell viability or growth by half. A higher CC50 goes with lower toxicity to the cells. One may read the HC50 as the concentration that lyses half of the red blood cells. `Cl.Cl.S=C(NCCCNCCCCCNCCCNC(=S)NCC(c1ccccc1)c1ccccc1)NCC(c1ccccc1)c1ccccc1`: the MIC99 with Staphylococcus aureus [1] worked out at 2 µg/mL; with Staphylococcus aureus [17], 1 µg/mL. In addition, the result in the data set on Pseudomonas aeruginosa [2], with Staphylococcus aureus [7], in the data set with Staphylococcus aureus [8], in the data set on Pseudomonas aeruginosa [16], with Pseudomonas aeruginosa [18] and in the data set on Pseudomonas aeruginosa [20] was Active. In data set [3], this compound gave a CC50 at 48 h of 64 µg/mL. Moreover, the “fractional inhibitory concentration index (FICI)” value in the data set on Staphylococcus aureus [4] is given as 0.75; with Staphylococcus aureus [11] it was 0.75; with Pseudomonas aeruginosa [13], 2. The selectivity ratio in [5] turned out to be 4; in data set [19] it was 32. The “Selectivity Index” value in [6] is given as 32. This compound displayed an HC50 at 1 h in data set [9] of 64 µg/mL. Further, the Activity in the data set with Pseudomonas aeruginosa [10] is over 2 deltalog10CFU/ml; in the data set with Caenorhabditis elegans [12], “Non-toxic”; with Caenorhabditis elegans [14], “Non-toxic”; with Caenorhabditis elegans [15], “Non-toxic”.
